In ChEMBL document CHEMBL1817612, “Inhibitory potential of chemical substitutions at bioinspired sites of β-D-galactopyranose on neoglycoprotein/cell surface binding of two classes of medically relevant lectins” (Bioorg Med Chem, 2011):
One block for each compound: values may come before it. Calls of active or inactive are those of the source. The rule behind the calls is not given here.

Key:
[1] = Cytotoxicity against human SW480 cells assessed as growth inhibition at 5 mM after 48 hrs by MTT assay; format: cell-based; details: read-out: GI
In short: (§1)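 SW480 human colon adenocarcinoma cell aliquots were cultured 48 h with no addition (control) or with test compound added to the medium at 1, 2, 5 or 10 mM. Galactose and lactose were run as controls. Growth was read spectrophotometrically with MTT (0.5 mg/ml) and expressed relative to the untreated control. Triplicates were run in three independent series.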

SW480 = assay: (§2) Cytotoxicity against human SW480 cells assessed as cell viability at 2 mM after 48 hrs by MTT assay; format: cell-based; details: sw480, 48 h, 2000 µM; in short: as §1
[2] = molecular target: Galectin-8 (Homo sapiens) (UniProt O00214); assay: (§3) Inhibition of galectin-8 binding to biotinylated lectin at cell surface of human SW480 cells at 2 mM by fluorometric analysis; format: cell-based
In short: (§4)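 Biotinylated recombinant galectin-8 (1 µg/ml) or galectin-9 (40 µg/ml) was bound to 5 × 10⁴ SW480 cells per assay, with or without compound at 2 mM. Lactose was run in parallel. Staining via a fluorescent second-step reagent was quantified as percent positive cells and mean fluorescence intensity. Controls were omission of lectin and non-cognate sugars.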

[3] = molecular target: Galectin-3 (Homo sapiens) (UniProt P17931); assay: Inhibition of galectin-3 binding to biotinylated lectin at cell surface of human Jurkat T-cells at 100 uM by fluorometric analysis; format: cell-based
Galectin-3 (Homo sapiens), sequence (P17931 whole entry): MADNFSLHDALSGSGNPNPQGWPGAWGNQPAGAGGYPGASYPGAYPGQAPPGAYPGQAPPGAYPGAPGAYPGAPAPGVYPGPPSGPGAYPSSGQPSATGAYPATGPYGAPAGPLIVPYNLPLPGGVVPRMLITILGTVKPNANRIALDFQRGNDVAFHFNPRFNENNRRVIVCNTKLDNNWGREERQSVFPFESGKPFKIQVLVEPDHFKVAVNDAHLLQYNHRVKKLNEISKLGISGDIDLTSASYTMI
In short: (§5)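 Recombinant biotinylated galectin-3, at a concentration set by titration, was bound to 5 × 10⁴ Jurkat or SW480 cells per assay, with or without compound. Lactose was run in parallel as reference. A fluorescent second-step reagent gave percent positive cells and mean fluorescence intensity by flow cytometry. Negative controls omitted labeled lectin, and non-cognate sugars served as osmolarity controls.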

[4] = molecular target: Galectin-3 (Homo sapiens) (UniProt P17931); assay: Inhibition of galectin-3 binding to biotinylated lectin at cell surface of human Jurkat T-cells at 2 mM by fluorometric analysis; format: cell-based; in short: as §5
[5] = molecular target: Galectin-9 (Homo sapiens) (UniProt O00182); assay: Inhibition of galectin-9 binding to biotinylated lectin at cell surface of human SW480 cells at 2 mM by fluorometric analysis; format: cell-based; in short: as §4
Galectin-9 (Homo sapiens), sequence (O00182 whole entry): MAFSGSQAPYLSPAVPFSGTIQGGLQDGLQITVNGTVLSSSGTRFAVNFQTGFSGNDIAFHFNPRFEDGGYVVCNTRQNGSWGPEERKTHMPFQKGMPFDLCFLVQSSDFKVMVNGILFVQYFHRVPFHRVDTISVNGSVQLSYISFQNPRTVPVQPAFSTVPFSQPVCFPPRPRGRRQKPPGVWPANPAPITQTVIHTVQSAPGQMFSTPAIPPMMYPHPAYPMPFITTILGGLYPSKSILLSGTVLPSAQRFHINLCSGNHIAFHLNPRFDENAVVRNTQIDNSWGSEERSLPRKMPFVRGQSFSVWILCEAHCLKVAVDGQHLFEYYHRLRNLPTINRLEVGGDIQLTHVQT

[6] = molecular target: Galectin-3 (Homo sapiens) (UniProt P17931); assay: Inhibition of galectin-3 binding to biotinylated lectin at cell surface of human SW480 cells at 100 uM by fluorometric analysis; format: cell-based; in short: as §5
Jurkat [7] = assay: Inhibition of Viscum album agglutinin binding to biotinylated lectin at cell surface of human Jurkat T-cells at 1 mM by fluorometric analysis; format: cell-based
In short: (§6)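 Biotinylated mistletoe lectin (VAA, purified from dried leaves on lactosylated Sepharose) was bound to 5 × 10⁴ Jurkat cells per assay at 2.5 µg/ml, with or without compound. Staining was detected with a fluorescent second-step reagent by flow cytometry, as percent positive cells and mean fluorescence intensity. Controls were lactose/galactose, non-cognate sugars for osmolarity, and omission of labeled lectin.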

[8] = molecular target: Galectin-3 (Homo sapiens) (UniProt P17931); assay: Ratio IC50 for lactose to compound for galectin-3 binding to biotinylated neoglycoprotein with p-isothiocyanatophynyl lactoside assessed as lectin-neoglycoprotein complex formation after 1 hr by spectrophotometric analysis
In short: (§7)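 Lactosylated BSA (p-isothiocyanatophenyl lactoside, about 26 sugars per carrier) was adsorbed to wells from PBS overnight at 4 °C. Biotinylated lectin, at a concentration from titration, was incubated 1 h at 37 °C with up to nine compound concentrations. Bound lectin was read spectrophotometrically. Glycocluster concentration was normalized to sugar content, and lactose served as internal reference. Triplicates were run in up to five series.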

Viscum album = assay: Ratio IC50 for lactose to compound for Viscum album agglutinin binding to biotinylated neoglycoprotein with p-isothiocyanatophynyl lactoside assessed as lectin-neoglycoprotein complex formation after 1 hr by spectrophotometric analysis; in short: as §7
[9] = Cytotoxicity against human SW480 cells assessed as growth inhibition at 1 mM after 48 hrs by MTT assay; format: cell-based; details: read-out: GI; in short: as §1
[10] = as §2; format: cell-based; details: SW480 cells, read-out: GI; in short: as §1
[11] = molecular target: Galectin-9 (Homo sapiens) (UniProt O00182); assay: Ratio IC50 for lactose to compound for galectin-9 binding to biotinylated neoglycoprotein with p-isothiocyanatophynyl lactoside assessed as lectin-neoglycoprotein complex formation after 1 hr by spectrophotometrically relative to lactose; in short: as §7
[12] = molecular target: T1, Galectin-8 (Homo sapiens) (UniProt O00214); assay: Ratio IC50 for lactose to compound for galectin-8 binding to biotinylated neoglycoprotein with p-isothiocyanatophynyl lactoside assessed as lectin-neoglycoprotein complex formation after 1 hr by spectrophotometric analysis; in short: as §7
T1 sequence (whole entry): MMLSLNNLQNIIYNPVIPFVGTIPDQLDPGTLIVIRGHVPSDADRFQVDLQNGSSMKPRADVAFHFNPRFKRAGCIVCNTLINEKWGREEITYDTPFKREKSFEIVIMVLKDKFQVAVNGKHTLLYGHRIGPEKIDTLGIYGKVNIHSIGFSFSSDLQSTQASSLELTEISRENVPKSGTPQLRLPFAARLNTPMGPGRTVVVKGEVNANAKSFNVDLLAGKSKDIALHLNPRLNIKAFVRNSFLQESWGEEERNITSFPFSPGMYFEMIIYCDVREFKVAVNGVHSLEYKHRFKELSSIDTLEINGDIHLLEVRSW

[13] = molecular target: Galectin-3 (Homo sapiens) (UniProt P17931); assay: Inhibition of galectin-3 binding to biotinylated lectin at cell surface of human SW480 cells at 15 uM by fluorometric analysis; format: cell-based; in short: as §5
[14] = molecular target: T1, Galectin-8 (Homo sapiens); assay: as §3; format: cell-based; in short: as §4; remark: listed apart in the source
[15] = molecular target: Galectin-3 (Homo sapiens) (UniProt P17931); assay: Inhibition of galectin-3 binding to biotinylated lectin at cell surface of human Jurkat T-cells at 15 uM by fluorometric analysis; format: cell-based; in short: as §5
[16] = molecular target: Galectin-3 (Homo sapiens) (UniProt P17931); assay: Inhibition of galectin-3 binding to biotinylated lectin at cell surface of human Jurkat T-cells at 1 mM by fluorometric analysis relative to lactose; format: cell-based; in short: as §5
Jurkat [17] = assay: Inhibition of Viscum album agglutinin binding to biotinylated lectin at cell surface of human Jurkat T-cells at 2.5 ug/ml by fluorometric analysis; format: cell-based; in short: as §6
[18] = molecular target: Galectin-1 (Homo sapiens) (UniProt P09382); assay: Ratio IC50 for lactose to compound for galectin-1 binding to biotinylated neoglycoprotein with p-isothiocyanatophynyl lactoside assessed as lectin-neoglycoprotein complex formation after 1 hr by spectrophotometric analysis; in short: as §7
Galectin-1 (Homo sapiens), sequence (P09382 whole entry): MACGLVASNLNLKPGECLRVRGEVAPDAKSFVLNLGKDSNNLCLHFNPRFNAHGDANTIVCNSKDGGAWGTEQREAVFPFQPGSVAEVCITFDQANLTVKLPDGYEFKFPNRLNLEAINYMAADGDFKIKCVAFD

Compound: C/C=C/[C@@H]1O[C@H](CO)[C@H](O)[C@H](O)[C@H]1O
inhibition at 48 h, 5000 µM [1]: 50% | Activity (SW480): Non-toxic

Compound: LACTOSE, ANHYDROUS
inhibition [2]: Active | inhibition [3]: Active | inhibition [4]: inactive | inhibition [5]: Active | inhibition [6]: Active

Compound: O=C(O)c1cn([C@H]2[C@@H](O)[C@@H](CO)O[C@@H](Sc3nc4ccccc4s3)[C@@H]2O)nn1
Ratio IC50 [8]: 1.4 | inhibition at 48 h, 1000 µM [9]: 70% | inhibition at 48 h, 2000 µM [10]: 40%

Compound: CC(C)(C)C(=O)c1cc(CO[C@@H]2O[C@H](CO)[C@H](O[C@@H]3O[C@H](CO)[C@H](O)[C@H](O)[C@H]3O)[C@H](O)[C@H]2O)on1
Ratio IC50 [11]: 1.7 | Ratio IC50 [12]: 2.2 | Ratio IC50 [8]: 1.6 | inhibition [14]: Active | inhibition [5]: Active

Compound: COc1ccc(C(=O)Nc2nc(C)c([C@@H]3O[C@H](CO)[C@H](O)[C@H](O)[C@H]3O)s2)cc1
inhibition at 48 h, 5000 µM [1]: 50% | Activity (SW480): Non-toxic

Compound: Cc1nc(NS(=O)(=O)c2ccc3ccccc3c2)sc1[C@@H]1O[C@H](CO)[C@H](O)[C@H](O)[C@H]1O
inhibition at 48 h, 5000 µM [1]: 50% | Activity (SW480): Non-toxic

Second part, led by results:

Ratio IC50 [8]: 1.3 | Ratio IC50 (Viscum album): 1.2
Compound: Cc1nc(NC(=O)c2ccccc2)sc1[C@@H]1O[C@H](CO)[C@H](O)[C@H](O)[C@H]1O
inhibition (Jurkat [7]): Active

Ratio IC50 [11]: 7.7 | Ratio IC50 [12]: 6.9 | inhibition [13]: Active | Ratio IC50 [8]: 8.4 | inhibition [14]: Active | inhibition [15]: Active | Ratio IC50 (Viscum album): 6.2 | inhibition [5]: Active | fold change (FC) [16]: 7
Compound: O=C(NCc1cn([C@@H]2O[C@H](CO)[C@H](O[C@@H]3O[C@H](CO)[C@H](O)[C@H](O)[C@H]3O)[C@H](O)[C@H]2O)nn1)c1cc(C(=O)NCc2cn([C@@H]3O[C@H](CO)[C@H](O[C@@H]4O[C@H](CO)[C@H](O)[C@H](O)[C@H]4O)[C@H](O)[C@H]3O)nn2)cc(C(=O)NCc2cn([C@@H]3O[C@H](CO)[C@H](O[C@@H]4O[C@H](CO)[C@H](O)[C@H](O)[C@H]4O)[C@H](O)[C@H]3O)nn2)c1
inhibition at 48 h, 1000 µM [9]: 75% | inhibition (Jurkat [17]): Active | inhibition at 48 h, 2000 µM [10]: 58%

Ratio IC50 [8]: 1.1 | Ratio IC50 (Viscum album): 1.3
Compound: Cc1nc(NC(=O)Cc2ccccc2)sc1[C@@H]1O[C@H](CO)[C@H](O)[C@H](O)[C@H]1O
inhibition (Jurkat [7]): Active

Ratio IC50 [8]: 1.8
Compound: C#CCO[C@H]1[C@@H](O)[C@@H](CO)O[C@@H](Sc2ccccc2C(=O)OC)[C@@H]1O
inhibition at 48 h, 1000 µM [9]: 10%

Ratio IC50 [11]: 1.4
Compound: O=S(=O)(O)OCc1cn([C@H]2[C@@H](O)[C@@H](CO)O[C@@H](Sc3nc4ccccc4s3)[C@@H]2O)nn1

Ratio IC50 [11]: 5.1 | Ratio IC50 [12]: 4.6 | Ratio IC50 [8]: 6.2 | inhibition [14]: Active | Ratio IC50 (Viscum album): 2.2 | inhibition [5]: Active | fold change (FC) [16]: 7 | Ratio IC50 [18]: 1.8
Compound: O=C(CCSCCC(F)(F)C(F)(F)C(F)(F)C(F)(F)C(F)(F)C(F)(F)C(F)(F)C(F)(F)F)NC(CO[C@@H]1O[C@H](CO)[C@H](O)[C@H](O)[C@H]1O)(CO[C@@H]1O[C@H](CO)[C@H](O)[C@H](O)[C@H]1O)CO[C@@H]1O[C@H](CO)[C@H](O)[C@H](O)[C@H]1O
inhibition (Jurkat [17]): Active

Ratio IC50 (Viscum album): 1.9
Compound: OC[C@@H]1O[C@H](C/C=C/c2cccc(/C=C/C[C@@H]3O[C@H](CO)[C@H](O)[C@H](O)[C@H]3O)c2)[C@@H](O)[C@H](O)[C@@H]1O

inhibition [4]: inactive
Compound: C=C(C[C@@H]1O[C@H](CO)[C@H](O)[C@H](O)[C@H]1O)c1cccc([N+](=O)[O-])c1
